In ChEMBL document CHEMBL1136924 (J Med Chem, 2009):
Calls of active or inactive are those of the source.

Assays:
[1] = Apparent volume of distribution with respect to the bioavailability in CD1 albino mouse plasma at 20 mg/kg, ip; type: ADME, organism-based; conditions: read-out: Vc/F
Method in brief: (§1)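 Male CD1 mice (25-30 g) given ip 5 or 20 mg/kg, killed at set times; trunk blood plasma and brain collected. Solid-phase C18 extraction with internal standard, HPLC-UV at 240 nm. Quantification limits about 0.25 nmol/mL plasma, 0.5 nmol/g brain. Three mice per point. Half-life 0.693/β; clearance dose·F/AUC.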

[2] = target: 5-hydroxytryptamine receptor 2A (Rattus norvegicus, UniProt P14842); experiment: Displacement of [3H]ketanserin from 5HT2A receptor in rat cortex
[3] = Elimination half life in CD1 albino mouse plasma at 20 mg/kg, ip; type: ADME, organism-based; parameters: dose 20 mg/kg, route intraperitoneal; conditions: read-out: beta t1/2; method in brief: as §1
[4] = target: T1, 5-hydroxytryptamine receptor 3A (Cavia porcellus) (UniProt O70212); experiment: Agonist activity at 5HT3 receptor in spontaneously beating guinea pig right atrium assessed as positive chronotropic potency; type: functional, tissue-based; conditions: Cardiac atrium
T1 sequence (whole entry): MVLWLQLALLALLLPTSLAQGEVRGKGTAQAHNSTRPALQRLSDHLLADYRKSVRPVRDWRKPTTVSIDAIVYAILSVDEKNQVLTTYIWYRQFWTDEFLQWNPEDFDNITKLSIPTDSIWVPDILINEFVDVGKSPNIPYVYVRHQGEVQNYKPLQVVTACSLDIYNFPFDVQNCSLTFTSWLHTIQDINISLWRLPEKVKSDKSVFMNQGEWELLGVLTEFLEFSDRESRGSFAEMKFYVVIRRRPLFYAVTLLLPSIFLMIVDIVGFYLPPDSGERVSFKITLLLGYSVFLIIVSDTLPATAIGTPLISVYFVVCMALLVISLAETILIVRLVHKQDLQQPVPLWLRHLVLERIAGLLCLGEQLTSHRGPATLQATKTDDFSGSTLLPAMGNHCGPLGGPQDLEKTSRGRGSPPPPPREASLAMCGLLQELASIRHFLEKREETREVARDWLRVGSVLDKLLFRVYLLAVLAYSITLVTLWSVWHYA
Method in brief: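 Isolated guinea pig atria in PSS (Tyrode) with ketanserin 1 µM, 95% O2-5% CO2, pH 7.4, 35 °C. Right atrium beating spontaneously (rate); left atrium paced 1 Hz, 0.6-0.8 ms pulses near 50% threshold (force). Isometric recording after 45-60 min stabilization.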

[5] = target: T2, 5-hydroxytryptamine receptor 3A (Rattus norvegicus, UniProt P35563); experiment: Displacement of [3H]LY278584 from 5HT3 receptor in rat cortical homogenate
T2 sequence (P35563 whole entry): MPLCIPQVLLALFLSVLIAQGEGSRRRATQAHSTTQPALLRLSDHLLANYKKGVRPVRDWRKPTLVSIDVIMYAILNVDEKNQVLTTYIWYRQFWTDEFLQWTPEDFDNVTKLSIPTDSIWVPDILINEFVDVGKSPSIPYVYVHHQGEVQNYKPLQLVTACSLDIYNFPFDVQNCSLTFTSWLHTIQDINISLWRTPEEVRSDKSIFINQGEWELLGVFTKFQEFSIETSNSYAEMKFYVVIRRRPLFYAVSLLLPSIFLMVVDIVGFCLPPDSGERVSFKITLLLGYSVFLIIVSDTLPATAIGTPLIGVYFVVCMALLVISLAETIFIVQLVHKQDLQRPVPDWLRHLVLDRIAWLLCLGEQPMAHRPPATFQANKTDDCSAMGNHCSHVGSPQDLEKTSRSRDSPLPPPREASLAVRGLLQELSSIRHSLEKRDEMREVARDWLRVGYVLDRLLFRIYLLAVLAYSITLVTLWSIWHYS

[6] = Plasma concentration in CD1 albino mouse at 20 mg/kg, ip after 15 mins; type: ADME, organism-based; parameters: dose 20 mg/kg, route intraperitoneal; method in brief: as §1
Rattus norvegicus [7] = experiment: Activity at 5HT3 receptor in urethane-anesthetized Sprague-Dawley rat assessed as effect on heart rate at 100 ug/kg, iv measured after 5 to 30 mins post-treatment by von Bezold-Jarisch reflex test relative to 40 ug/kg, iv 1-phenylbiguanide; type: functional, organism-based
[8] = target: T1, 5-hydroxytryptamine receptor 3A (Cavia porcellus); experiment: Intrinsic activity at 5HT3 receptor in spontaneously beating guinea pig right atrium assessed as positive chronotropic potency relative to serotonin; conditions: Cardiac atrium
Method in brief: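 Guinea pig left and right atria were hung in a 15 mL bath of PSS (pH 7.4, 95% O2-5% CO2, 35 °C) with ketanserin 1 µM. The right atrium beat spontaneously; the left was paced at 1 Hz. Cumulative doses (0.1-100 µM; DMSO ≤0.3%) were added after 45-60 min stabilization. Rate or isometric force was recorded. EC50 came from Probit analysis, n≥4. Intrinsic activity was taken relative to 5-HT.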

[9] = Plasma concentration in CD1 albino mouse at 5 mg/kg, ip after 15 mins; type: ADME, organism-based; parameters: dose 5 mg/kg, route intraperitoneal; method in brief: as §1
[10] = target: T3, Alpha-2A adrenergic receptor (Rattus norvegicus, UniProt P22909); experiment: Displacement of [3H]RX821002 from adrenergic alpha2 receptor in rat cortex
T3 sequence (P22909 whole entry): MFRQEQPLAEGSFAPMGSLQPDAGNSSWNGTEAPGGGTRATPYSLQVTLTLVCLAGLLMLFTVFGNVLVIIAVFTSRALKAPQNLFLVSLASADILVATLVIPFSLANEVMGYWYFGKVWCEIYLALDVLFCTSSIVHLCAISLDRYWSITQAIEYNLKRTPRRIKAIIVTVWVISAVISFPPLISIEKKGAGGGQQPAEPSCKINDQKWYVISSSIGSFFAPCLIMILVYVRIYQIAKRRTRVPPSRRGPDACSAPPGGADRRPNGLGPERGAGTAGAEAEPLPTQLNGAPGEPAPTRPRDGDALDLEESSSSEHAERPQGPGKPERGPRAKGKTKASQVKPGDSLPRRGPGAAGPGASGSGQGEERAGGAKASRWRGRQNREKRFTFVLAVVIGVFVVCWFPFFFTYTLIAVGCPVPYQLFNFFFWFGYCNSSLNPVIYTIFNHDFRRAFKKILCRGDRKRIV

Rattus norvegicus [11] = experiment: Partial agonist activity at 5HT3 receptor in iv dosed urethane-anesthetized Sprague-Dawley rat assessed as induction of bradycardia measured after 5 to 30 mins post-treatment by von Bezold-Jarisch reflex test; type: functional; conditions: read-out: ID50 (the source's name)
[12] = target: T4, 5-hydroxytryptamine receptor 3A (Cavia porcellus, UniProt O70212); experiment: Antagonist activity at 5HT3 receptor in spontaneously beating guinea pig right atrium assessed as inhibition of serotonin-induced maximum response by noncompetitive binding assay; type: tissue-based, Cardiac atrium
T4 sequence (O70212 whole entry): T1 sequence (whole entry)
Method in brief: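 Spontaneously beating guinea pig right atrium; 5-HT concentration-response curves (0.001-1.0 µM) before and after 30 min antagonist exposure at three concentrations. IC50 is inhibition of 50% of maximal 5-HT response, Probit analysis, n = 4-6.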

Rattus norvegicus [13] = experiment: Agonist activity at 5HT3 receptor in urethane-anesthetized Sprague-Dawley rat assessed as induction of bradycardia at 50 ug/kg, iv measured after 5 to 30 mins post-treatment by von Bezold-Jarisch reflex test relative to 40 ug/kg, iv 1-phenylbiguanide; type: functional
Rattus norvegicus [14] = experiment: Antagonist activity at 5HT3 receptor in urethane-anesthetized Sprague-Dawley rat assessed as half-blockade of 1-phenylbiguanide-induced bradycardia at 30 ug/kg, iv administered 5 mins before 1-phenylbiguanide challenge measured after 5 to 30 mins post-treatment by von Bezold-Jarisch reflex test; type: functional, organism-based

5-hydroxytryptamine receptor 2A, sequence (P14842 whole entry): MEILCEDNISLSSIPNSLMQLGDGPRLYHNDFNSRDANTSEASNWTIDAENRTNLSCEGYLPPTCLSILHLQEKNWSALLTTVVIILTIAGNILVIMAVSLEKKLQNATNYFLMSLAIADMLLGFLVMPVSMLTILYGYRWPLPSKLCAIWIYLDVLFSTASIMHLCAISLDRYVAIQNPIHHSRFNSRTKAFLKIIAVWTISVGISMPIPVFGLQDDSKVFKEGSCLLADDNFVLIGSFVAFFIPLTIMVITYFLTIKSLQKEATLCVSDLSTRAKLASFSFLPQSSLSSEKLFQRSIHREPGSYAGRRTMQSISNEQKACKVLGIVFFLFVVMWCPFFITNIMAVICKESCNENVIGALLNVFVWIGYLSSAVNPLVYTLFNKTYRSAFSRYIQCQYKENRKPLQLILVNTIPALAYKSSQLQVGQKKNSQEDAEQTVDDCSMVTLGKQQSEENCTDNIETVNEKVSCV

Compound	Vd/F [1] [L/kg]	Ki [2] [µM]	half-life [3] [min]	pD2 [4]	Ki [5] [µM]	concentration at 0.25 h [6] [µM]	Activity (Rattus norvegicus [7])	Intrinsic activity [8]	concentration at 0.25 h [9] [µM]	Ki [10] [µM]	ED50 (Rattus norvegicus [11]) [mg/kg]	IC50 [12] [µM]	Activity (Rattus norvegicus [13]) [%]	Activity (Rattus norvegicus [14])
N[C@@H](CN1CCN(c2nc3cc(F)ccc3n3cccc23)CC1)C(=O)O	6	5.69	53	5.98	0.0028	12	inactive	0.81	2	> 10	–	–	–	–
N/C(CN1CCN(c2nc3cc(F)ccc3n3cccc23)CC1)=N\O	–	> 10	–	–	0.0008	–	–	–	–	> 10	0.03	5.75	60	Active
